This passage reports percent modulation of GABA EC20 response and Ki results from ChEMBL document CHEMBL1136055, “3-Heteroaryl-2-pyridones: benzodiazepine site ligands with functional delectivity for alpha 2/alpha 3-subtypes of human GABA(A) receptor-ion channels” (J Med Chem, 2002).

The structures appear in SMILES notation.

In assay [1] the target is GABA-A receptor; alpha-2/beta-3/gamma-2 (Homo sapiens) (UniProt P18507+P28472+P47869). Nature of the assay: Modulatory effect on coapplication with GABA at human Gamma-aminobutyric acid A receptor alpha-2-beta-3-gamma-2 expressed inXenopus oocytes. The class given is cell-based. To be noted: Oocyte. A digest of the protocol: (§1)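 Two-electrode voltage clamp of Xenopus oocytes transiently expressing human α1, α2 or α3 β3γ2S receptors. Test compound is co-applied with GABA at its EC20 (GABA range 4-30 µM). Result is the % change in GABA current, mean (SEM), n = 3-7, at the stated test compound concentration (µM).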

Assay [2] deals with GABA-A receptor; alpha-1/beta-3/gamma-2 (Homo sapiens) (UniProt P14867+P18507+P28472). Description: Modulatory effect on coapplication with GABA at human Gamma-aminobutyric acid A receptor alpha-1-beta-3-gamma-2 in Xenopus oocyte. A digest of the protocol:
as §1

For assay [3], the target named is T1, GABA-A receptor; alpha-3/beta-3/gamma-2 (Homo sapiens, UniProt P18507+P28472+P34903).
T1 sequence (P18507 whole entry): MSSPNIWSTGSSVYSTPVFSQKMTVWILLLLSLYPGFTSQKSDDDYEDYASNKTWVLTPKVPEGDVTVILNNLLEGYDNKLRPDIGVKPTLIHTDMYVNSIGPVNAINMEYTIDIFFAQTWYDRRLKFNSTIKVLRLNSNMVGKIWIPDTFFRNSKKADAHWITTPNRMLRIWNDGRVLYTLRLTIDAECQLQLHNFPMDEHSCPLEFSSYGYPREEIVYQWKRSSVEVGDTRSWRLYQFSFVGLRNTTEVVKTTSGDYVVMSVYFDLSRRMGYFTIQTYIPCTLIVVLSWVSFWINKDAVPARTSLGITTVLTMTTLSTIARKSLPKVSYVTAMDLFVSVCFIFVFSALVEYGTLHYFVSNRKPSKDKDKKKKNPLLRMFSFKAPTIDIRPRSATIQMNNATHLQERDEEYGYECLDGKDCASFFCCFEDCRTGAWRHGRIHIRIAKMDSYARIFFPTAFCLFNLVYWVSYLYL
T1 sequence (P28472 whole entry): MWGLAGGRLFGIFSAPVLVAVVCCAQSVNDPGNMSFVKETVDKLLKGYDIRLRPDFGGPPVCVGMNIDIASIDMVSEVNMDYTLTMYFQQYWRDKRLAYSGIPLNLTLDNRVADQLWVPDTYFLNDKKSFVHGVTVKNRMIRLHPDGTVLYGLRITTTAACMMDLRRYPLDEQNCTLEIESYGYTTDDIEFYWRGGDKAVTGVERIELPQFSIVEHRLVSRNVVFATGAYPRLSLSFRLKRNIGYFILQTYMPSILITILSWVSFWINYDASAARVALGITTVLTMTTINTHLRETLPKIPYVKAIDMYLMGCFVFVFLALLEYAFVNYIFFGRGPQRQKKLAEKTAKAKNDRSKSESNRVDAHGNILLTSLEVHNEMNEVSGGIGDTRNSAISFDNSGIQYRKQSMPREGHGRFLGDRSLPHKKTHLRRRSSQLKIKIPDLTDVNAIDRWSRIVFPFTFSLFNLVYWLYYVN
T1 sequence (P34903 whole entry): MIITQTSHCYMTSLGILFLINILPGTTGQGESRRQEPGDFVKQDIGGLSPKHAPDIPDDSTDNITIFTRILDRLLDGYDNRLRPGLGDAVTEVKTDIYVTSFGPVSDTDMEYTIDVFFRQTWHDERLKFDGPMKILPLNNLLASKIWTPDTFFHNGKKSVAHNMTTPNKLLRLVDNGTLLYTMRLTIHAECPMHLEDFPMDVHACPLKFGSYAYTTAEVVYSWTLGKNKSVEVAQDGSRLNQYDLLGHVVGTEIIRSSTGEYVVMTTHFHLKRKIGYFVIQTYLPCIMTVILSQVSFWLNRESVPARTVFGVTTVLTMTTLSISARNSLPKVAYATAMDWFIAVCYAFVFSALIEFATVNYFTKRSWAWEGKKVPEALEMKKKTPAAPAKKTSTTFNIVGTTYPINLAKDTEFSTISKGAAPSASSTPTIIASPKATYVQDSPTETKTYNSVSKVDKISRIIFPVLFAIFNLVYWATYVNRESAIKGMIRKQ
Description: Binding affinity by displacement of [3H]Ro-151788 from recombinant human gamma-aminobutyric-acid A receptor alpha3,beta3,gamma2 stably expressed in L cells. Type of assay: cell-based. Summed up:
(§2)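 Competition binding against [3H]Ro15-1788 on cloned human α1/α2/α3/α5 β3γ2S receptors stably expressed in L(tk-) cells. Six to eight test concentrations spaced in half-log steps. Ki given as mean (SEM), n = 3-5, reported to two significant figures.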
(Displacement assays read how much labelled ligand stays bound in the presence of the test substance.)

For assay [4], the target named is T2, GABA-A receptor; alpha-2/beta-3/gamma-2 (Homo sapiens, UniProt P18507+P28472+P47869).
T2 sequence (P18507 whole entry): T1 sequence (P18507 whole entry)
T2 sequence (P28472 whole entry): T1 sequence (P28472 whole entry)
T2 sequence (P47869 whole entry): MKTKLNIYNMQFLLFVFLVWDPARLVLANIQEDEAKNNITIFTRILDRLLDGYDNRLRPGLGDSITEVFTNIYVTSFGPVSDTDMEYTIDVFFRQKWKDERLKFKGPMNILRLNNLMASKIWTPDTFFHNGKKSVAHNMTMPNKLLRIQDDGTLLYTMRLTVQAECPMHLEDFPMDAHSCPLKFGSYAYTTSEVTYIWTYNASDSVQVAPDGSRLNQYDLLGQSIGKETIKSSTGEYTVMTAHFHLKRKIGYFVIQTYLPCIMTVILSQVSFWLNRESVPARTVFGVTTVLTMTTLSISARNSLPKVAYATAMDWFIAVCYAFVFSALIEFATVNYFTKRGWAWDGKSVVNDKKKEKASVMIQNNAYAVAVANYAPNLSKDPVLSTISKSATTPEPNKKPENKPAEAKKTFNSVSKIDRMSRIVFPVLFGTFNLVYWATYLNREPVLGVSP
Nature of the assay: Displacement of [3H]Ro-151788 from human Gamma-aminobutyric acid A receptor alpha-2-beta-3-gamma-2 stably expressed in L(tk-) cells. The class given is cell-based. Summed up: as §2

Assay [5] has as its target T3, GABA-A receptor; alpha-1/beta-3/gamma-2 (Homo sapiens, UniProt P14867+P18507+P28472).
T3 sequence (P14867 whole entry): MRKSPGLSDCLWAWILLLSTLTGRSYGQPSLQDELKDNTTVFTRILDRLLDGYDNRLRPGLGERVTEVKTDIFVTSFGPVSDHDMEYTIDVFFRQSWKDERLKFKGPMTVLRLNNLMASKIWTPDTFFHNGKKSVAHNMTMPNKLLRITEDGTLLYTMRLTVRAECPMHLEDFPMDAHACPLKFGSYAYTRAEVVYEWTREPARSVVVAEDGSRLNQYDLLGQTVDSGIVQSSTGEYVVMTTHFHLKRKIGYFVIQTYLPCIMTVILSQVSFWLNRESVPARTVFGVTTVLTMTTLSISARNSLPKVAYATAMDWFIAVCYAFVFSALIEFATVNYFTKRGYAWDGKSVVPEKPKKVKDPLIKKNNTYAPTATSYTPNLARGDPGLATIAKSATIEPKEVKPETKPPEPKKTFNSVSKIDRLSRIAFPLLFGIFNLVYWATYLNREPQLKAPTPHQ
T3 sequence (P18507 whole entry): T1 sequence (P18507 whole entry)
T3 sequence (P28472 whole entry): T1 sequence (P28472 whole entry)
Nature of the assay: Inhibition of [3H]Ro-151788 binding to human GABA A receptor (alpha-1-beta-3-gamma-2) stably expressed in L(tk-) cells. Type of assay: cell-based.

With `COc1ccc(-c2cc(-c3nc(C)cs3)c(=O)n(C)c2-c2ccnnc2)cc1`, the percent modulation of GABA EC20 response in assay [1] was found to be 33%; in assay [2], 7%. The Ki (commonly a dissociation constant, usually derived from enzyme kinetics or from competition with a known ligand) in assay [3] was found to be 4.1 nM; in assay [4], 6.6 nM; in assay [5], 17 nM.
Taken in the same sequence, the figures for `COc1ccc(-c2cc(-c3nc(C)cs3)c(=O)n(C)c2-c2ccncc2)cc1` were 80%, 7%, 3.4 nM, 8.6 nM and 17 nM.
